In ChEMBL document CHEMBL3272042, “Novel heterocyclic nitrofurfural hydrazones. In vivo antirypanosomal activity” (J Med Chem, 1976):
In brackets after ≈: the same amount, converted by molar mass. Activity calls are given as the source filed them. The rule behind the calls is not given here.

Assays:
Trypanosoma cruzi [1] = test: Antitrypanosomal activity against bloodstream forms of Trypanosoma cruzi infected in C3H/He mouse assessed as increase in mean survival time at 100 mg/kg, po bid administered through gavage starting 3 days post challenge for 5 successive days relative to control; format: functional; settings: for survival at 100 mg/kg: Trypanosoma cruzi, po, 72 h
In short: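 Male C3H/He mice infected ip with 2×10^3 bloodstream T. cruzi (Brazilian strain). Compound micronized to 0.5-2.0 μ and suspended in 0.9% NaCl, 1.0% Na carboxymethylcellulose, 0.5% Tween 80, 0.05% antifoam B; given at 100 mg/kg (0.01 ml/2 g) by gavage twice daily for 5 days from day 3 post-infection; groups of 7. Value is percent IMST over untreated controls; Student's t test.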

Mus musculus [2] = test: Toxicity in C3H/He mouse infected with bloodstream forms of Trypanosoma cruzi assessed as weight loss at 100 mg/kg, po bid administered through gavage starting 3 days post challenge for 5 successive days; format: organism-based; parameters: dose 100 mg/kg, route oral; settings: in vivo, 72 h
In short: (§1)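 Male C3H/He mice were infected ip with 2×10^3 bloodstream forms of a Brazilian T. cruzi strain. Compounds were micronized to 0.5-2.0 μ and suspended in 0.9% NaCl, 1.0% Na-CMC, 0.5% Tween 80 and 0.05% antifoam B, dosed at 0.01 ml/2 g body weight. Groups of seven got 100 mg/kg by gavage twice daily for 5 days, starting day 3 postinfection, with untreated controls.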

Trypanosoma cruzi [3] = test: Antitrypanosomal activity against bloodstream forms of Trypanosoma cruzi by in vitro assay; format: functional; settings: for MIC: Trypanosoma cruzi
In short: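 Serial dilution in liquid culture in Warren's medium. Read-outs are the minimum inhibitory concentration (MIC) and the minimum lethal concentration (MLC), both in μg/ml.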

Trypanosoma cruzi [4] = test: Antitrypanosomal activity against bloodstream forms of Trypanosoma cruzi infected in C3H/He mouse assessed as increase in mean survival time at 100 mg/kg, ip bid starting 3 days post challenge for 5 successive days relative to control; format: functional; settings: 72 h, route intraperitoneal
In short: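 Infection: ip inoculation of 2×10^3 bloodstream forms of a Brazilian T. cruzi strain into male C3H/He mice. Compound given by intraperitoneal route, 100 mg/kg twice daily. Value is percent increase in mean survival time beyond untreated controls, taken from mortality records; significance by Student's t test.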

Trypanosoma cruzi [5] = test: Antitrypanosomal activity against bloodstream forms of Trypanosoma cruzi infected in C3H/He mouse assessed as parasitologic cures at 100 mg/kg, po bid administered through gavage starting 3 days post challenge for 5 successive days relative to control; format: functional, organism-based; parameters: dose 100 mg/kg; in short: as §1
Mus musculus [6] = test: Toxicity in C3H/He mouse infected with bloodstream forms of Trypanosoma cruzi assessed as weight loss at 200 mg/kg, po qid administered 4 times a day through gavage starting 3 days post challenge for 5 successive days; settings: in vivo, 72 h
Trypanosoma cruzi [7] = test: Antitrypanosomal activity against bloodstream forms of Trypanosoma cruzi infected in C3H/He mouse assessed as parasitologic cures at 200 mg/kg, po administered 4 times a day through gavage starting 3 days post challenge for 5 successive days relative to control; format: functional, organism-based; parameters: dose 200 mg/kg
In short: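 Male C3H/He mice were infected ip with 2×10^3 bloodstream T. cruzi forms (Brazilian strain). Compound was given orally at 200 mg/kg four times daily for 5 days, then followed for parasitemia, survival and body weight.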

SMILES | survival at 100 mg/kg (Trypanosoma cruzi [1]) [%] | Activity (Mus musculus [2]) | MLC (Trypanosoma cruzi [3]) [µg/mL] | MIC (Trypanosoma cruzi [3]) [µg/mL] | survival at 100 mg/kg (Trypanosoma cruzi [4]) [%] | Survival (Trypanosoma cruzi [1]) [%] | Activity (Trypanosoma cruzi [5]) | Activity (Mus musculus [6]) | Activity (Trypanosoma cruzi [7])
Cc1cc(N/N=C/c2ccc([N+](=O)[O-])o2)n2ncc(Br)c2n1 | 21.9 | Non-toxic | >100 | 100 (≈ 274 µM) |  |  |  |  | 
Cc1cc(N/N=C/c2ccc([N+](=O)[O-])o2)n2ncc(-c3ccccc3)c2n1 |  | Non-toxic | 1 (≈ 2.76 µM) | < 1 |  |  |  |  | 
O=[N+]([O-])c1ccc(/C=N/Nc2cc(Cl)nc3c(Cl)cnn23)o1 | 14.6 | Non-toxic | 10 (≈ 29.3 µM) | 10 (≈ 29.3 µM) |  |  |  |  | 
Cc1nc(N/N=C/c2ccc([N+](=O)[O-])o2)n2nc(-c3ccccc3)cc2n1 | 24.9 |  | 3.2 (≈ 8.81 µM) | 1 (≈ 2.75 µM) |  |  |  |  | 
Cc1cc(N/N=C/c2ccc([N+](=O)[O-])o2)n2ncc(-c3ccc(Cl)cc3)c2n1 |  | Non-toxic | 3.2 (≈ 8.06 µM) | 1 (≈ 2.52 µM) | 20.5 |  |  |  | 
CCOC(=O)c1cnn2c(N/N=C/c3ccc([N+](=O)[O-])o3)cc(C)nc12 | 1.3 | Non-toxic | 10 (≈ 27.9 µM) | 10 (≈ 27.9 µM) |  |  |  |  | 
O=[N+]([O-])c1ccc(/C=N/Nc2cc(Cl)nc3ccnn23)o1 | 36.3 | Non-toxic | 1 (≈ 3.26 µM) | < 1 |  |  |  |  | 
O=[N+]([O-])c1ccc(/C=N/Nc2ccnc3ccnn23)o1 | < 1 | Non-toxic | 10 (≈ 36.7 µM) | 10 (≈ 36.7 µM) |  |  |  |  | 
Cc1cc(N/N=C/c2ccc([N+](=O)[O-])o2)n2ccnc2n1 |  |  | >100 | > 100 |  |  |  |  | 
Cc1cc(N/N=C/c2ccc([N+](=O)[O-])o2)n2ncc(S(=O)(=O)[O-])c2n1.[Na+] |  | Non-toxic | >100 | > 100 |  | 8.5 |  |  | 
O=[N+]([O-])c1ccc(/C=N/Nc2cc(Cl)nc3nccn23)o1 | 4.4 |  | 100 (≈ 326 µM) | 10 (≈ 32.6 µM) |  |  |  |  | 
Cc1cc(N/N=C/c2ccc([N+](=O)[O-])o2)n2ncc(S(=O)(=O)O)c2n1 | 9 | Non-toxic | 100 (≈ 273 µM) | > 10 |  |  |  |  | 
Cc1cc(N/N=C/c2ccc([N+](=O)[O-])o2)n2ncnc2n1 | 4.3 |  | >100 | > 100 |  |  |  |  | 
Cc1cc(N/N=C/c2ccc([N+](=O)[O-])o2)n2nccc2n1 | 63.4 | Non-toxic | 10 (≈ 34.9 µM) | 10 (≈ 34.9 µM) |  |  | inactive | Toxic | inactive
